{"source": "ChEMBL document CHEMBL4219146", "about": "“Synthesis and Pharmacological Evaluation of Heterocyclic Carboxamides: Positive Allosteric Modulators of the M1 Muscarinic Acetylcholine Receptor with Weak Agonist Activity and Diverse Modulatory Profiles” (J Med Chem, 2018)", "key": {"[1]": {"molecular_target": "T1, Muscarinic acetylcholine receptor M1 (Homo sapiens) (UniProt P11229)", "T1 sequence (whole entry)": "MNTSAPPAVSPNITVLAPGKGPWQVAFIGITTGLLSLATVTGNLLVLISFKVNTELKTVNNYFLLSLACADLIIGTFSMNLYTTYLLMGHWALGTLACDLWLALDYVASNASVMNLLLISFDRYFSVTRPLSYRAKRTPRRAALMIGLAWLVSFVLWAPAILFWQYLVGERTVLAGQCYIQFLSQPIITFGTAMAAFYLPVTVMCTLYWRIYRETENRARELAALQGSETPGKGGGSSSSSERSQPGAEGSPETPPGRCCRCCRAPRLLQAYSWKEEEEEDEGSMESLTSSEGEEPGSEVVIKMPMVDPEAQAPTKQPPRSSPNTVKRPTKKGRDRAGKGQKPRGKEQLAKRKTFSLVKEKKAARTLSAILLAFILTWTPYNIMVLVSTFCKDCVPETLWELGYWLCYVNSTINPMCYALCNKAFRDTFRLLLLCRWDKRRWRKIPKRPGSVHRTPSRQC", "test": "Intrinsic activity at human muscarinic acetylcholine receptor M1 expressed in flpIn-CHO cells assessed as induction of IP1 accumulation at 10 uM after 1 hr by HTRF assay relative to control", "assay_type": "functional, cell-based", "how_it_was_run": "(§1)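 FlpIn CHO-hM1 cells, 25,000/well, seeded overnight, then preincubated 1 h at 37 °C in HEPES stimulation buffer with 50 mM LiCl, pH 7.4. ACh concentration-response curves run ± 10 µM modulator for 1 h at 37 °C. IP1 read by HTRF (665/620 nm) from lysates, interpolated from a standard curve and normalized to the ACh maximum. ∆pEC50 and ∆baseline taken versus ACh alone. ≥3 experiments, in duplicate.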"}, "[2]": {"molecular_target": "T1, Muscarinic acetylcholine receptor M1 (Homo sapiens)", "test": "Positive allosteric modulation of human muscarinic acetylcholine receptor M1 expressed in flpIn-CHO cells assessed as potentiation of acetylcholine-mediated IP1 accumulation at 10 uM measured after 1 hr by based HTRF assay relative to control", "assay_type": "functional, cell-based", "how_it_was_run": "as §1"}, "[3]": {"molecular_target": "T2, Muscarinic acetylcholine receptor M1 (Homo sapiens, UniProt P11229)", "T2 sequence (P11229 whole entry)": "T1 sequence (whole entry)", "test": "Allosteric agonist at human muscarinic acetylcholine receptor M1 expressed in CHO cells assessed as induction of calcium mobilization after 2.5 mins by Fluo-4AM-based FLIPR assay", "assay_type": "functional, cell-based"}, "[4]": {"molecular_target": "T2, Muscarinic acetylcholine receptor M1", "test": "Positive allosteric modulation of human muscarinic acetylcholine receptor M1 expressed in CHO cells assessed as potentiation of acetylcholine-induced calcium mobilization preincubated for 2.5 mins followed by acetylcholine addition measured after 1 min by Fluo-4AM-based FLIPR assay", "assay_type": "functional, cell-based"}, "[5]": {"molecular_target": "T1, Muscarinic acetylcholine receptor M1 (Homo sapiens)", "test": "Displacement of [3H]-NMS from human muscarinic acetylcholine receptor M1 expressed in flpIn-CHO cell membranes after 5 hrs in presence of acetylcholine at EC20 by liquid scintillation counting", "how_it_was_run": "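Whole-cell binding in FlpIn CHO-hM1 cells, 50,000/well, plated overnight and PBS-washed. Modulator titrated with a fixed EC20 ACh plus 0.2 nM [3H]NMS for 5 h at room temperature in HEPES/NaCl/MgCl2 buffer, pH 7.4. 100 µM atropine defined nonspecific binding. Cells washed with ice-cold saline and counted by scintillation. Data fitted to the allosteric ternary complex model.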"}, "[6]": {"molecular_target": "T1, Muscarinic acetylcholine receptor M1 (Homo sapiens)", "test": "Displacement of [3H]-NMS from human muscarinic acetylcholine receptor M1 […] after 5 hrs by liquid scintillation counting"}, "[7]": {"molecular_target": "T1, Muscarinic acetylcholine receptor M1 (Homo sapiens)", "test": "Allosteric agonist at human muscarinic acetylcholine receptor M1 expressed in CHO-NFAT cells assessed as induction of calcium mobilization after 4 mins by Fluo-4AM-based FLIPR assay", "assay_type": "functional, cell-based"}}, "note": "Calls of active or inactive are those of the source. No cut-off for these calls is given here.", "data": [{"compound": "Cn1cc(-c2ccc(Cn3cc(C(=O)NC4CCNCC4)c4ncccc43)cc2)cn1", "values": [{"measurement": "Intrinsic activity", "setting": "[1]", "result": "Active"}]}, {"compound": "Cn1cc(-c2ccc(Cn3cc(C(=O)N4CCCC4)c4ncccc43)cc2)cn1", "values": [{"measurement": "Intrinsic activity", "setting": "[1]", "result": "inactive"}, {"measurement": "Activity", "setting": "[2]", "result": "Active"}]}, {"compound": "CN(C)C(=O)c1cn(Cc2ccc(-c3cnn(C)c3)cc2)c2cccnc12", "values": [{"measurement": "Intrinsic activity", "setting": "[1]", "result": "inactive"}, {"measurement": "Activity", "setting": "[2]", "result": "Active"}]}, {"compound": "Cn1cc(-c2ccc(Cn3nc(C(=O)N[C@H]4CCCC[C@@H]4O)c4ccccc43)cc2)cn1", "values": [{"measurement": "Intrinsic activity", "setting": "[1]", "result": "Active"}, {"measurement": "Activity", "setting": "[2]", "result": "Active"}]}, {"compound": "Cn1cc(-c2ccc(Cn3cc(C(=O)N[C@@H]4CCCC[C@H]4O)c4c(F)cc(F)cc43)cn2)cn1", "values": [{"measurement": "EC50", "setting": "[3]", "result": 4800, "unit": "nM"}, {"measurement": "EC50", "setting": "[4]", "result": 210, "unit": "nM"}]}, {"compound": "Cn1cc(-c2ccc(Cn3cc(C(=O)N4CCNCC4)c4ncccc43)cc2)cn1", "values": [{"measurement": "Intrinsic activity", "setting": "[1]", "result": "Active"}]}, {"compound": "CCNC(=O)c1cn(Cc2ccc(-c3cnn(C)c3)cc2)c2cccnc12", "values": [{"measurement": "pKb", "setting": "[5]", "result": 4.61}, {"measurement": "Intrinsic activity", "setting": "[1]", "result": 3.63}, {"measurement": "log(IA)", "setting": "[1]", "result": 0.56}]}, {"compound": "Cn1cc(-c2ccc(Cn3cc(C(=O)Nc4ccccc4)c4ncccc43)cc2)cn1", "values": [{"measurement": "Intrinsic activity", "setting": "[1]", "result": 73, "unit": "%"}]}, {"compound": "Cn1cc(-c2ccc(Cn3cc(C(=O)N[C@H]4CCCO[C@@H]4O)c4ncccc43)cc2)cn1", "values": [{"measurement": "Intrinsic activity", "setting": "[1]", "result": "Active"}]}, {"compound": "Cn1cc(-c2ccc(Cn3cc(C(=O)N[C@H]4CCCC[C@@H]4O)c4c(Cl)cccc43)cc2)cn1", "values": [{"measurement": "Intrinsic activity", "setting": "[1]", "result": "Active"}, {"measurement": "Activity", "setting": "[2]", "result": "Active"}]}, {"compound": "Cn1cc(-c2ccc(Cn3cc(C(=O)N[C@H]4CC[C@H](O)CC4)c4ncccc43)cc2)cn1", "values": [{"measurement": "Intrinsic activity", "setting": "[1]", "result": "Active"}]}, {"compound": "CNC(=O)c1cn(Cc2ccc(-c3cnn(C)c3)cc2)c2cccnc12", "values": [{"measurement": "Activity", "setting": "[2]", "result": "Active"}]}, {"compound": "Cn1cc(-c2ccc(Cn3cc(C(=O)NC4CCCCC4)c4ncccc43)cc2)cn1", "values": [{"measurement": "Intrinsic activity", "setting": "[1]", "result": "Active"}]}, {"compound": "Cn1cc(-c2ccc(Cn3ccc(C(=O)N[C@H]4CCCC[C@@H]4O)c3)cc2)cn1", "values": [{"measurement": "pKb", "setting": "[5]", "result": 4.19}, {"measurement": "Intrinsic activity", "setting": "[1]", "result": 3.31}, {"measurement": "log(IA)", "setting": "[1]", "result": 0.52}, {"measurement": "fold change (FC)", "setting": "[2]", "result": 7}]}, {"compound": "Cn1cc(-c2ccc(Cn3cc(C(=O)N[C@H]4CCCC[C@@H]4O)c4c(F)cccc43)cc2)cn1", "values": [{"measurement": "Intrinsic activity", "setting": "[1]", "result": "Active"}, {"measurement": "Activity", "setting": "[2]", "result": "Active"}]}, {"compound": "CN(C(=O)c1cn(Cc2ccc(-c3cnn(C)c3)cc2)c2cccnc12)C1CCCCC1", "values": [{"measurement": "pKb", "setting": "[5]", "result": 4.91}, {"measurement": "Intrinsic activity", "setting": "[1]", "result": 0.57}, {"measurement": "log(IA)", "setting": "[1]", "result": -0.24}]}, {"compound": "Cn1cc(-c2ccc(Cn3cc(C(=O)N[C@H]4CCCC[C@@H]4O)c4ccccc43)cc2)cn1", "values": [{"measurement": "Intrinsic activity", "setting": "[1]", "result": "Active"}, {"measurement": "Activity", "setting": "[2]", "result": "Active"}]}, {"compound": "CCN(CC)C(=O)c1cn(Cc2ccc(-c3cnn(C)c3)cc2)c2cccnc12", "values": [{"measurement": "pKb", "setting": "[5]", "result": 4.43}, {"measurement": "Intrinsic activity", "setting": "[1]", "result": 0}]}, {"compound": "Cn1cc(-c2ccc(Cn3cc(C(N)=O)c4ncccc43)cc2)cn1", "values": [{"measurement": "Activity", "setting": "[2]", "result": "Active"}]}, {"compound": "Cn1cc(-c2ccc(Cn3cc(C(=O)Nc4ccccc4O)c4ncccc43)cc2)cn1", "values": [{"measurement": "Intrinsic activity", "setting": "[1]", "result": 14, "unit": "%"}, {"measurement": "Activity", "setting": "[2]", "result": "inactive"}]}, {"compound": "Cn1cc(-c2ccc(Cn3cc(C(=O)N[C@H]4CCOC[C@@H]4O)c4ncccc43)cc2)cn1", "values": [{"measurement": "Intrinsic activity", "setting": "[1]", "result": "Active"}]}, {"compound": "Cn1cc(-c2ccc(Cn3cc(C(=O)N[C@H]4CCC[C@@H]4O)c4ncccc43)cc2)cn1", "values": [{"measurement": "Intrinsic activity", "setting": "[1]", "result": "Active"}]}, {"compound": "Cn1cc(-c2ccc(Cn3cc(C(=O)NC4CCC(=O)CC4)c4ncccc43)cc2)cn1", "values": [{"measurement": "Intrinsic activity", "setting": "[1]", "result": "Active"}]}, {"compound": "O=C(O)c1ccc(Cn2cc(C(=O)N[C@H]3CCCC[C@@H]3O)c3ncccc32)cc1", "values": [{"measurement": "pKb", "setting": "[5]", "result": 4.63}, {"measurement": "Intrinsic activity", "setting": "[1]", "result": 2.88}, {"measurement": "log(IA)", "setting": "[1]", "result": 0.46}]}, {"compound": "Cn1cc(-c2ccc(Cn3cc(C(=O)N[C@H]4CCCC[C@@H]4N)c4ncccc43)cc2)cn1", "values": [{"measurement": "Activity", "setting": "[2]", "result": "Active"}]}, {"compound": "Cn1cc(-c2ccc(Cn3cc(C(=O)N4CCCCC4)c4ncccc43)cc2)cn1", "values": [{"measurement": "Intrinsic activity", "setting": "[1]", "result": "inactive"}, {"measurement": "Activity", "setting": "[2]", "result": "inactive"}]}, {"compound": "Cn1cc(-c2ccc(Cn3cc(C(=O)NC4CCOCC4)c4ncccc43)cc2)cn1", "values": [{"measurement": "Intrinsic activity", "setting": "[1]", "result": "Active"}]}, {"compound": "Cc1cnc(C(=O)N[C@@H]2CCOC[C@H]2O)cc1Cc1ccc(-c2cscn2)cc1", "values": [{"measurement": "pKb", "setting": "[6]", "result": 6.2}]}, {"compound": "Cn1cc(-c2ccc(Cn3cc(C(=O)N4CCN(C(=O)OC(C)(C)C)CC4)c4ncccc43)cc2)cn1", "values": [{"measurement": "Activity", "setting": "[2]", "result": "inactive"}]}, {"compound": "COc1ccc(Cn2cc(C(=O)O)c(=O)c3ccccc32)cc1", "values": [{"measurement": "pKb", "setting": "[6]", "result": 5.48}, {"measurement": "Intrinsic activity", "setting": "[7]", "result": 2.09}, {"measurement": "log(IA)", "setting": "[7]", "result": 0.32}]}, {"compound": "Cn1cc(-c2ccc(Cn3cc(C(=O)N[C@H]4CCCC[C@@H]4O)c4ncccc43)cc2)cn1", "values": [{"measurement": "pKb", "setting": "[6]", "result": 5.92}, {"measurement": "Intrinsic activity", "setting": "[1]", "result": 22.9}, {"measurement": "log(IA)", "setting": "[1]", "result": 1.36}, {"measurement": "Activity", "setting": "[2]", "result": "Active"}]}]}
